IC50 and Activity data for 13 compounds are collected here from ChEMBL document CHEMBL1143148, “Influence of heterocyclic and oxime-containing farnesol analogs on quorum sensing and pathogenicity in Candida albicans” (Bioorg Med Chem, 2008).

Usually IC50 stands for the concentration needed to halve the response being measured.

Data set [1] relates to Candida albicans. Nature of the data set: Effect on quorum sensing in Candida albicans assessed as inhibition of germ tube formation. The data set is classed as functional, organism-based. The gist of the method: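 Undifferentiated C. albicans cells inoculated to a final 1–2 × 10⁷ cells/ml in 2.5 mM N-acetyl glucosamine buffered to pH 7. Incubated 4 h at 37 °C with shaking at 200 rpm. Percentage of cells forming germ tubes then scored and inhibition relative to untreated cells taken. Triplicate readings.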

In data set [2] the test system is Candida albicans. Nature of the data set: Effect on rate of cell growth in Candida albicans at > 100 uM. The class given is functional, organism-based.
Data set [3] concerns Candida albicans. Nature of the data set: Protection against Candida albicans A72 infected mouse model of disseminated candidiasis assessed as mortality at 20 mM, ip. The data set is classed as functional, organism-based. The gist of the method:
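Mice inoculated by tail vein with C. albicans A72 at 5 × 10⁶ or 2 × 10⁶ cells, 15 per group. Each got 1 ml IP of a 20 mM analog solution in 0.5% Tween 80 in saline, or a vehicle control injection. Mortality followed over time.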

Data set [4] relates to Candida albicans. The experiment in a line: Enhancement of pathogen virulence in Candida albicans A72 infected mouse model of disseminated candidiasis assessed as mortality at 20 mM, ip after 60 hrs of infection relative to control. The class given is functional, organism-based. The gist of the method: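 Mice inoculated by tail vein with C. albicans A72 at 5 · 10⁶ or 2 · 10⁶ cells, 45 mice per inoculum, split into 3 groups of 15. Each group received IP 1 ml of either 0.5% Tween 80 in saline (control) or a 20 mM analog solution in 0.5% Tween 80 in sterile nonpyrogenic saline. Mortality was followed over time.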

Data set [5] has as its system Mus musculus. Nature of the data set: Toxicity against ip dosed mouse after 14 days. The class given is organism-based. Particulars: in vivo, 336 h.

Molecules are shown by their SMILES. Calls of active or inactive are those of the source. No cut-off for these calls is given here.

Consider `CC(C)=C/C=C/C(C)=C/C=C/C(C)=C/C=N/O`, for which, in data set [1], the IC50 is 10 µM. Also, in data set [2], the outcome was inactive.

Regarding `CC(C)=CCC/C(C)=C/CCc1nnn[nH]1`, the result in data set [3] and in data set [2] was inactive. Moreover, the result in data set [4] was Active. Moreover, the IC50 in data set [1] came out at 7 µM. For the same compound, the Activity result in data set [5] is on record as “Non-toxic”.

For `CC(C)=CCC/C(C)=C/CSc1nn[nH]n1`, the IC50 in data set [1] is > 50 µM.

Take `CO/N=C/C=C(\C)CC/C=C(\C)CCC=C(C)C`: the IC50 in data set [1] is ≥ 100 µM. Also, the result in data set [2] was inactive.

On to `CC(C)=CCC/C(C)=C/CC/C(C)=C/C=N/O`, for which the IC50 in data set [1] was found to be 5 µM. The Activity entry in data set [5] is “Toxic”. Besides, the result in data set [2] was inactive.

Consider `CC(C)=CCC/C(C)=C/Cc1nnn[nH]1`, for which, in data set [1], the IC50 was > 50 µM. In addition, the outcome in data set [2] was inactive.

As to `CC(C)=CCC/C(C)=C/CSc1c[nH]nn1`, the IC50 in data set [1] turned out to be 3 µM.

On to `C(=C\c1nn[nH]n1)/c1ccccc1`, for which the IC50 in data set [1] was determined as 10 µM. For the same compound, the result in data set [2] was inactive.

Turning to `CC(C)=CCC/C(C)=C/CC/C(C)=C/CO` [FARNESOL], in data set [1], the IC50 stood at 1 µM. Further, in data set [5], the Activity result was “Non-toxic”. In data set [2], the result was inactive.

With `CC(C)=CCC/C(C)=C/CSc1ncc[nH]1`, the IC50 in data set [1] was > 50 µM.

For the compound `CC(C)=CCC/C(C)=C/CSc1nc[nH]n1`, the result in data set [3] was inactive. Besides, in data set [1], the IC50 stood at 1 µM. Also, in data set [5], the Activity result is “Non-toxic”.

Turning to `CCCCCCCCCc1nnn[nH]1`, the IC50 in data set [1] amounted to 3 µM. Further, the Activity entry in data set [5] is recorded as “Non-toxic”. The result in data set [2] was inactive.

For the compound `CC(C)=CCC/C(C)=C/CCc1c[nH]nn1`, the IC50 in data set [1] was determined as 1 µM.
